Common to all, as to assay type: functional
Assay [1] deals with Rattus norvegicus. Description: Effect on level of high density lipoprotein cholesterol (relative to untreated control) in cholesterol fed-male rats at 68 mg/kg/day. Summed up: (§1)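 Male Sprague–Dawley rats (groups of six) fed a cholic acid- and cholesterol-supplemented diet; compound mixed into the diet, given ad libitum for eight days. Lipoproteins were separated by ultracentrifugation, and cholesterol was measured by an enzymatic colorimetric method. Results are % change versus untreated controls, with significance at p < 0.05.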

In assay [2] the test system is Rattus norvegicus. Description: Effect on level of total cholesterol (relative to untreated control) in cholesterol fed-male rats at 68 mg/kg/day. Summed up: as §1
Assay [3] deals with Rattus norvegicus. Kind of assay: Effect on change in body weight gain (relative to untreated control) in cholesterol fed-male rats at 68 mg/kg/day. The procedure, abridged:
(§2)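 Male Sprague–Dawley rats, six per group, on a cholic acid- and cholesterol-supplemented diet. Compounds were mixed into the diet and given ad libitum for eight days. Change in body weight gain is expressed as a percentage of untreated controls. Significance was set at p < 0.05 versus untreated controls.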

The subject of assay [4] is Rattus norvegicus. Description: Effect on level of triglyceride in (relative to untreated control) in cholesterol fed-male rats at 68 mg/kg/day. The procedure, abridged: (§3)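 Serum triglycerides were measured in groups of six male Sprague–Dawley rats on a cholic acid/cholesterol-supplemented diet. Compound was dosed in the diet, ad libitum, for eight days. Results are % change relative to untreated controls, with significance at p < 0.05.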

The test system of assay [5] is Rattus norvegicus. Description: Effect on level of apolipoprotein (Apo) AI (relative to untreated control) in cholesterol fed-male rats at 68 mg/kg/day. Summed up:
(§4)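 Six male Sprague–Dawley rats per group, fed a cholic acid/cholesterol-supplemented diet, received compound in the diet ad libitum for eight days. Serum Apo A–I was measured by SDS-PAGE or by rat competition ELISA and reported as % change versus untreated controls (p < 0.05). Gemfibrozil was the internal positive control in each study.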

In assay [6] the test system is Rattus norvegicus. Kind of assay: Effect on level of high density lipoprotein cholesterol (relative to untreated control) in cholesterol fed-male rats at 42 mg/kg/day. Summed up: (§5)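 Cholic acid/cholesterol-fed male Sprague–Dawley rats (n = 6 per group) were dosed via diet ad libitum for eight days. Lipoproteins were separated by ultracentrifugation and HDL cholesterol was quantified by an enzymatic colorimetric method. Values are % change relative to untreated controls, with significance at p < 0.05. Gemfibrozil was the internal positive control.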

For assay [7], the system named is Rattus norvegicus. Description: Effect on change in body weight gain (relative to untreated control) in cholesterol fed-male rats at 42 mg/kg/day. The procedure, abridged:
as §2

The test system of assay [8] is Rattus norvegicus. Kind of assay: Effect on level of total cholesterol (relative to untreated control) in cholesterol fed-male rats at 42 mg/kg/day. Summed up: as §1
The subject of assay [9] is Rattus norvegicus. Description: Effect on level of triglyceride in (relative to untreated control) in cholesterol fed-male rats at 42 mg/kg/day. Summed up:
as §3

The subject of assay [10] is Rattus norvegicus. Description: Effect on level of apolipoprotein (Apo) AI (relative to untreated control) in cholesterol fed-male rats at 42 mg/kg/day. The procedure, abridged:
as §4

Assay [11] concerns Rattus norvegicus. Description: Effect on level of high density lipoprotein cholesterol (relative to untreated control) in cholesterol fed-male rats at 75 mg/kg/day. Summed up: as §1
Assay [12] relates to Rattus norvegicus. Kind of assay: Effect on level of total cholesterol (relative to untreated control) in cholesterol fed-male rats at 75 mg/kg/day. Summed up:
as §1

Assay [13] concerns Rattus norvegicus. Description: Effect on level of triglyceride in (relative to untreated control) in cholesterol fed-male rats at 75 mg/kg/day. Summed up: as §3
Assay [14] concerns Rattus norvegicus. Description: Effect on level of apolipoprotein (Apo) AI (relative to untreated control) in cholesterol fed-male rats at 75 mg/kg/day. Summed up:
as §4

Assay [15] concerns Rattus norvegicus. Kind of assay: Effect on change in body weight gain (relative to untreated control) in cholesterol fed-male rats at 75 mg/kg/day. Summed up: as §2
The test system of assay [16] is Rattus norvegicus. Description: Effect on level of high density lipoprotein cholesterol (relative to untreated control) in cholesterol fed-male rats at 50 mg/kg/day. Summed up: as §5
Assay [17] deals with Rattus norvegicus. Description: Effect on change in body weight gain (relative to untreated control) in cholesterol fed-male rats at 50 mg/kg/day. The procedure, abridged:
as §2

Assay [18] has as its system Rattus norvegicus. Kind of assay: Effect on level of total cholesterol (relative to untreated control) in cholesterol fed-male rats at 50 mg/kg/day. Summed up: as §1
In assay [19] the test system is Rattus norvegicus. Description: Effect on level of apolipoprotein (Apo) AI (relative to untreated control) in cholesterol fed-male rats at 50 mg/kg/day. The procedure, abridged:
as §4

The subject of assay [20] is Rattus norvegicus. Kind of assay: Effect on level of triglyceride in (relative to untreated control) in cholesterol fed-male rats at 50 mg/kg/day. The procedure, abridged:
as §3

Assay [21] relates to Rattus norvegicus. Kind of assay: Effect on level of apolipoprotein (Apo) AI (relative to untreated control) in cholesterol fed-male rats at 36 mg/kg/day. Summed up:
as §4

Assay [22] relates to Rattus norvegicus. Description: Effect on level of high density lipoprotein cholesterol (relative to untreated control) in cholesterol fed-male rats at 36 mg/kg/day. Summed up: as §5
Assay [23] relates to Rattus norvegicus. Description: Effect on change in body weight gain (relative to untreated control) in cholesterol fed-male rats at 36 mg/kg/day. The procedure, abridged:
as §2

Assay [24] deals with Rattus norvegicus. Kind of assay: Effect on level of total cholesterol (relative to untreated control) in cholesterol fed-male rats at 36 mg/kg/day. The procedure, abridged:
as §1

For assay [25], the system named is Rattus norvegicus. Description: Effect on level of triglyceride in (relative to untreated control) in cholesterol fed-male rats at 36 mg/kg/day. Summed up: as §3
Assay [26] deals with Rattus norvegicus. Kind of assay: Effect on level of high density lipoprotein cholesterol (relative to untreated control) in cholesterol fed-male rats at 67 mg/kg/day. Summed up:
as §1

For assay [27], the system named is Rattus norvegicus. Description: Effect on level of total cholesterol (relative to untreated control) in cholesterol fed-male rats at 67 mg/kg/day. Summed up:
as §1

Assay [28] has as its system Rattus norvegicus. Kind of assay: Effect on change in body weight gain (relative to untreated control) in cholesterol fed-male rats at 67 mg/kg/day. The procedure, abridged: as §2
For assay [29], the system named is Rattus norvegicus. Description: Effect on level of triglyceride in (relative to untreated control) in cholesterol fed-male rats at 67 mg/kg/day. The procedure, abridged:
as §3

Assay [30] concerns Rattus norvegicus. Description: Effect on level of apolipoprotein (Apo) AI (relative to untreated control) in cholesterol fed-male rats at 67 mg/kg/day. Summed up: as §4
For assay [31], the system named is Rattus norvegicus. Kind of assay: Effect on level of high density lipoprotein cholesterol (relative to untreated control) in cholesterol fed-male rats at 51 mg/kg/day. The procedure, abridged:
as §5

Assay [32] has as its system Rattus norvegicus. Kind of assay: Effect on change in body weight gain (relative to untreated control) in cholesterol fed-male rats at 51 mg/kg/day. Summed up: as §2
For assay [33], the system named is Rattus norvegicus. Description: Effect on level of total cholesterol (relative to untreated control) in cholesterol fed-male rats at 51 mg/kg/day. Summed up:
as §1

The subject of assay [34] is Rattus norvegicus. Description: Effect on level of triglyceride in (relative to untreated control) in cholesterol fed-male rats at 51 mg/kg/day. The procedure, abridged:
as §3

Assay [35] concerns Rattus norvegicus. Description: Effect on level of apolipoprotein (Apo) AI (relative to untreated control) in cholesterol fed-male rats at 51 mg/kg/day. Summed up:
as §4

Each structure is given as a SMILES string.

For `OCC/N=C(\S)Nc1cc(Cl)ccc1Cl`, the Activity was 71% in the assay on Rattus norvegicus [1]; 21% in the assay on Rattus norvegicus [2]; -66% with Rattus norvegicus [3]; -13% in the assay on Rattus norvegicus [4]; 36% with Rattus norvegicus [5].
Take `Cc1cc(Cl)ccc1/N=C(\S)NCCO`: the Activity in the assay on Rattus norvegicus [6] was 53%; in the assay on Rattus norvegicus [7], -229%; in the assay on Rattus norvegicus [8], 17%; in the assay with Rattus norvegicus [9] it was -8%; in the assay with Rattus norvegicus [10], 18%.
As to `Cc1ccc(Cl)cc1N/C(S)=N/[C@H](C)CO`, the Activity is recorded as 13% in the assay on Rattus norvegicus [11]; 85% in the assay with Rattus norvegicus [12]; -23% in the assay with Rattus norvegicus [13]; 6% in the assay on Rattus norvegicus [14]; -4% in the assay with Rattus norvegicus [15].
With `Cc1ccc(C)c(OCCCC(C)(C)C(=O)O)c1` [GEMFIBROZIL], the Activity is recorded as 104% with Rattus norvegicus [16]; 2% with Rattus norvegicus [17]; -23% in the assay on Rattus norvegicus [18]; 54% in the assay on Rattus norvegicus [19]; -29% with Rattus norvegicus [20].
`Cc1ccc(Cl)cc1/N=C(\S)NCCS`: the Activity in the assay with Rattus norvegicus [21] is 10%; with Rattus norvegicus [22] it was 25%; with Rattus norvegicus [23], -20%; in the assay on Rattus norvegicus [24], 8%; with Rattus norvegicus [25], -3%.
For `Cc1c(Cl)cccc1/N=C(\S)NCCO`, the Activity in the assay with Rattus norvegicus [26] is listed as 63%; in the assay on Rattus norvegicus [27] it was 10%; with Rattus norvegicus [28] it was -56%; in the assay on Rattus norvegicus [29], -16%; with Rattus norvegicus [30], 27%.
In the case of `COCC/N=C(\S)Nc1cc(Cl)ccc1C`, the Activity in the assay on Rattus norvegicus [21] was 33%; in the assay on Rattus norvegicus [22] it was 30%; in the assay on Rattus norvegicus [23] it was -3%; in the assay on Rattus norvegicus [24] it was 20%; in the assay with Rattus norvegicus [25], -47%.
On to `Cc1ccccc1/N=C(\S)NCCO`, for which the Activity is recorded as 3% in the assay with Rattus norvegicus [31]; -138% in the assay with Rattus norvegicus [32]; 66% in the assay with Rattus norvegicus [33]; -51% in the assay with Rattus norvegicus [34]; -18% with Rattus norvegicus [35].
Take `OCC/N=C(\S)Nc1cccc(C(F)(F)F)c1`: the Activity in the assay with Rattus norvegicus [1] is 66%; with Rattus norvegicus [2], 44%; in the assay on Rattus norvegicus [3], -76%; in the assay with Rattus norvegicus [4] it was -15%; in the assay on Rattus norvegicus [5] it was 36%.

The values are drawn from ChEMBL document CHEMBL1144306, “1-Hydroxyalkyl-3-phenylthioureas as novel HDL-elevating agents” (2005).
